Source: PubChem BioAssay
Most compounds without a hit are left out; they make up all but 1.8% or so of the library.
STAT1 blocker: inhibitors of IFN-gamma induced STAT1 signaling | NIH 3T3 STAT1-luciferase reporter, luminescence | inhibition, % at 5.5 µM | 200,000 tested, 0.35% active | AID 920;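 active means inhibition above a set limit, the mean inhibition across all tested compounds plus 3 SD, cut at about 34% in these data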;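 further: 0% = IFN-gamma with DMSO and 100% = IFN-gamma with 300 µM nifuroxazide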
STAT3 act: activators of IL-6 induced STAT3 signaling. U3A cells, IL-6 STAT3-luciferase reporter, luminescence; 100% = signal with IL-6 EC80 alone. activation (% of control), % at 5.6 µM. 190,000 tested, 0.91% active;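 active means activation above the screen-wide mean of compound activation plus 3 SD, cut at about 130% in these data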;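 further: 0% = background luminescence of wells with medium and substrate only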
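System – human U3A cells carrying STAT3-luciferase construct · Probe or stimulus – Interleukin-6, 33 ng/mL · Schedule – compound 1 h, then IL-6 6 h at 37 °C · Signal – luminescence from STAT3-driven luciferase reporter · Evaluation – percent of IL-6-only median luminescence · Benchmarks – IL-6-only high control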
STAT3 blocker: STAT3 signaling inhibition. U3A cells, IL-6 STAT3-luciferase reporter, luminescence; host cell line lacks STAT1. inhibition, % at 5.5 µM. 190,000 tested, 0.89% active. AID 862;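 active means inhibition above the mean inhibition across all screened compounds plus 3 SD, cut at about 44% in these data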;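 further: 0% = DMSO only wells and 100% = 100 µM nifuroxazide control wells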
PPC-1+TRAIL kill: compounds killing PPC-1 cancer cells with TRAIL present (potentiator screen, no TRAIL-free arm). cell killing (% activity), % at 4 µM or 5 µM. PPC-1 cells + TRAIL, ATPLite viability luminescence. 220,000 tested, 0.41% active;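 active means cell killing above 50% in the first pass at 4 µM, then a duplicate retest at 5 µM averaging 50% or more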;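 further: plate controls were cells with TRAIL plus DMSO for no effect and medium-only wells lacking cells for full effect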
C8 TRAIL sens: caspase-8 TRAIL sensitization; 360,000 tested, 1% active; AID 624354; inhibition (viability loss, TRAIL sensitization), % at 10 µM; NB7+C8 cells + TRAIL, ATPlite viability luminescence;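 active means compounds causing at least 50% loss of cell viability in the single-dose screen, relative to plate controls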
The depositor's hits bear a star; nt = no result shown.

SMILES | STAT1 blocker | STAT3 act | STAT3 blocker | PPC-1+TRAIL kill | C8 TRAIL sens
CCn1cc(CN2CCc3c([nH]c4ccccc34)C2c2cccc(OC)c2)c(C)n1 (stereo not given) | -4.8 | 133.1* | -30.5 | 9.8 | -9.1
CCc1nnc(NS(=O)(=O)c2ccc(N=Cc3c(C)[nH]n(-c4ccc(C)c(C)c4)c3=O)cc2)s1 | -12.2 | 100.6 | 1.9 | 43.5 | 56.1*
COc1ccc(C2=Nn3c([n+](C)c4ccccc43)SC2)cc1 | 34.7* | 70.5 | 37.3 | 19.2 | 27.5
Nc1nc(-c2ccccc2)nc2sc3c(c12)CCCC3 | -102.2 | 105.1 | -8.9 | 54.7* | 76.2*
CCc1cc(CNC(=O)c2ccc(OC3CCN(CCc4ccccc4)CC3)cc2)on1 | nt | nt | nt | nt | 21.2
CC(=Nc1cccc(O)c1)c1sc2ccccc2c1O | -14.5 | 119.0 | -22.6 | 35.3 | 10.0
O=[N+]([O-])c1nccn1CCCCCCN1CCOCC1 | nt | nt | nt | nt | -14.8
COc1ccc(NC(=O)N(C)C[C@H]2Oc3ccc(NC(=O)Nc4c(C)noc4C)cc3C(=O)N([C@H](C)CO)C[C@@H]2C)cc1 | nt | nt | nt | nt | -2.8
CN(C)S(=O)(=O)c1ccc(NC(=O)c2cc3ccccc3o2)cc1 | -24.0 | 88.7 | 19.1 | 23.5 | -8.4
CCc1ccc(/C=C2/SC(=S)N(CCC(=O)Nc3cccnc3)C2=O)cc1 | nt | nt | nt | nt | 31.9
CCOC(=O)c1c(N)sc(C(=O)Nc2ccccc2)c1C | -8.3 | 67.0 | 40.7 | 46.2 | 63.2*
Cc1cccc(NCc2ccccc2O)c1C | -9.8 | 93.4 | 10.1 | 11.7 | -1.9
Fc1ccc(-c2cn3cc(C(F)(F)F)cc(Cl)c3n2)cc1 | -43.4 | 174.3* | -74.8 | 23.6 | 20.3
COc1ccc(-c2nn(-c3ccccc3)cc2/C=N/N=C(N)N)cc1OC | 5.9 | 95.6 | 3.2 | 55.1* | 24.8
O=c1cc(-c2c(F)c(F)c(F)c(F)c2F)oc2ccccc12 | 0.5 | 93.7 | 14.4 | -2.2 | 76.6*
CSc1ncccc1C(=O)N1CCC1(C)C(=O)NC(C)C (stereo not given) | nt | nt | nt | nt | -16.9
Cc1cc(/C=C2/C(=O)NN(c3ccccc3)C2=O)c(C)n1-c1ccc(O)cc1 | -21.3 | 76.6 | 28.2 | 78.6* | 87.7*
CCOc1cc2c(c3c1C(c1ccccc1)N(S(=O)(=O)c1ccc(C)cc1)C3)C(=O)C=CC2=O (stereo not given) | nt | nt | nt | nt | 10.4
Cc1ccc(-n2[nH]c(C)c(C=Nc3ccc(S(=O)(=O)Nc4nccs4)cc3)c2=O)cc1 | -1.9 | 108.8 | -12.1 | 33.4 | nt
O=C(N=Nc1c(O)[nH]c2ccccc12)c1cccs1 | -42.9 | 89.9 | 19.5 | 43.3 | 61.5*
COc1ccc(-c2cc3c(=O)n(CC(=O)NCCCN4CCC(Cc5ccccc5)CC4)ncn3n2)cc1 | nt | nt | nt | nt | 82.9*
CC(=O)c1cccc(NC(=O)CSc2ccc(-c3cccnc3)nn2)c1 | nt | nt | nt | nt | -12.9
COc1cc2nc(SCc3ccc(F)cc3)n(Cc3cccs3)c(=N)c2cc1OC | -3.6 | 107.6 | 1.5 | -3.5 | -8.0
Fc1ccc(-c2nc3n(n2)Cc2ccccc2-3)cc1 | -14.7 | 116.7 | -14.8 | 2.4 | 57.3*
CN(NC(=O)c1cccc(Cl)c1)c1nc(-c2ccccc2)nnc1C(F)(F)F | 7.3 | 103.5 | 2.0 | 7.4 | 52.6*
SMILES | STAT1 blocker | STAT3 act | STAT3 blocker | PPC-1+TRAIL kill | C8 TRAIL sens
CCOc1cc(/C=N\NC(=O)c2ccc(NC(=O)C(C)(C)C)cc2)ccc1OC(=O)c1cccc(C)c1 | 11.0 | 86.3 | 21.6 | 12.8 | 58.9*
COCCNC(=O)c1cccc2c1C(=O)c1ccc(N3CCOCC3)cc1S2(=O)=O | nt | nt | nt | nt | 0.2
CN(C)/C=C1\C(=O)Nc2ccccc21 | 5.6 | 134.7* | -31.8 | 15.7 | -1.9
COCCCN=C1NN=C(c2cc(C)n(Cc3ccco3)c2C)CS1 | -26.1 | 98.0 | 2.6 | 24.4 | 11.3
CCOC(=O)c1[nH]c2ccccc2c1NC(C)=O | nt | nt | nt | 21.7 | 1.8
Cc1cccc(C)c1NC(=O)C1(C)CN(S(C)(=O)=O)CC(=O)N1Cc1cccs1 (stereo not given) | nt | nt | nt | nt | -12.3
CC(C)(C)c1ccc(C(=O)Nc2ccc(C=C(C#N)C#N)cc2)cc1 | -4.0 | 87.7 | 15.0 | 50.1* | 52.9*
O=C1[C@H](Cc2ccccc2)NCC=CC[C@H](c2ccc(Cl)cc2)N1Cc1ccccc1 | nt | nt | nt | nt | -8.1
c1cc(-c2cc3cc(N4CCOCC4)ccc3o2)cs1 | nt | nt | nt | nt | 78.9*
CC(C)c1ccc(N=C2N=C(N)c3ccccc32)cc1 | nt | nt | nt | 40.2 | 57.2*
CNc1nc(Cl)nc2c1ncn2-c1ccccc1 | nt | nt | nt | nt | 2.5
O=C(NCC1CCCCC1)c1cc(-c2cc(F)ccc2OCC2CCCO2)n[nH]1 (stereo not given) | nt | nt | nt | nt | 14.8
Cc1ccccc1CN1C(=O)CSCC1(C)C(=O)Nc1ccc2c(c1)OCCO2 (stereo not given) | nt | nt | nt | nt | -6.5
O=C(c1cc2ccccc2[nH]1)N1CCOCC1 | 2.0 | 135.2* | -38.7 | 5.7 | -0.6
CCCCn1c2c(c(=N)c3ccccc31)CCC2 | nt | nt | nt | 0.7 | -0.2
O=[N+]([O-])c1ccc(Cl)c(S(=O)(=O)Nc2ccc(-c3ccc(N4CCOCC4)nn3)cc2)c1 | nt | nt | nt | nt | 7.4
COc1ccc(C(=O)Nc2ccc3ccccc3n2)c(OC)c1OC | nt | nt | nt | nt | 83.0*
Cc1cccc(/C=N/NC(=O)c2ccc3c(c2)OCCO3)c1O | nt | nt | nt | nt | 75.8*
Nc1ccc(-c2nc3ccc(C(=O)O)cc3s2)cc1 | 88.8* | 10.2 | 103.8* | 30.8 | 70.0*
O=c1c(Br)ccc(Br)cc1Br | nt | nt | nt | nt | 93.1*
Cc1cc(=O)[nH]c2nnc(-c3ccc(Br)cc3)n12 | nt | nt | nt | nt | 73.1*
CCc1ccc(-n2nc3cc(C)c(N)cc3n2)cc1 | nt | nt | nt | nt | 65.6*
COc1cccc(/C=N/NC(=O)c2ccccc2NC(=O)c2ccco2)c1OC | nt | nt | nt | -0.8 | 3.9
O=C(CN1C(=O)c2ccccc2S1(=O)=O)c1ccc(Cl)cc1Cl | nt | nt | nt | nt | 67.3*
COc1cccc(C(=O)O/N=C(\N)c2ccncc2)c1 | -42.2 | 99.4 | 5.3 | 18.2 | 52.9*
SMILES | STAT1 blocker | STAT3 act | STAT3 blocker | PPC-1+TRAIL kill | C8 TRAIL sens
O=C(c1ccc2ccccc2c1O)N1CCCCC1 | nt | nt | nt | nt | -2.2
COc1ccc(NC(=O)CS(=O)(=O)c2cn(CC(=O)N3CCCC3)c3ccccc23)c(OC)c1 | nt | nt | nt | nt | -3.0
C=CCN1C=CC(=C/C=C(/C#N)C(=O)OCC)C=C1 | -82.0 | 98.2 | 5.5 | 43.2 | 49.1*
CCOC(=O)c1c(C)nc2c(c1-c1cc(OC)ccc1OC)C(=O)c1ccccc1-2 | 0.0 | 107.1 | -1.0 | -4.5 | 67.8*
CCN(CC)c1ccc(C(=C2C=CC(=[N+](CC)CC)C=C2)c2ccccc2)cc1 | nt | nt | nt | nt | 89.4*
CN(CC(=O)N/N=C/c1ccc(F)cc1)S(=O)(=O)c1ccccc1 | nt | nt | nt | nt | -6.5
Cc1cc(/C=C2\SC(=S)N(Cc3ccco3)C2=O)c(C)n1-c1cccnc1 | 5.5 | 116.7 | -20.6 | 17.7 | 7.3
COc1ccc(S(=O)(=O)Nc2c(C(=O)O)[nH]c3ccccc23)cc1 | nt | nt | nt | nt | 4.0
CN(CC(=O)Nc1nc2ccccc2s1)S(=O)(=O)c1ccc(Br)cc1 | -9.8 | 133.6* | -40.1 | 19.3 | 1.2
CCCCc1c(-c2ccccc2OC)ncn1CCc1ccccc1 | nt | nt | nt | nt | 24.3
CNC[C@H](Cc1ccccc1)NC[C@@H](Cc1cccc2ccccc12)NCCc1ccc(C)cc1 | nt | nt | nt | nt | 95.0*
